This is a sample that favours compounds with a hit; in the whole collection about 3.9% have one here.
TIM10 inh – growth inhibitors of TIM10 yeast strain. S. cerevisiae TIM10 strain growth, BacTiter-Glo luminescence, 24 h. inhibition, % at 10 µM. 330,000 compounds, 1.4% hits. AID 463195;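 active means inhibition of 40% or more at the single tested concentration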;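 further: wild-type TIM10 isogenic control strain grown at permissive 25 °C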
tim10-1 inh – inhibits growth of tim10-1 mutant yeast; S. cerevisiae tim10-1 ts strain growth, BacTiter-Glo, 24 h; inhibition, % at 20 µM; 330,000 compounds, 2.2% hits; AID 463190;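 active means inhibition of at least 40%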;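 further: mutant grown at 25 °C; 0% = DMSO wells with yeast and 100% = wells holding no yeast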
XBP1 UPR activ – activators of adaptive arm of unfolded protein response (XBP1); CHO-XBP1 luciferase reporter, IRE1-XBP1 UPR activation, luminescence; percent of tunicamycin response, DMSO as zero; activation, % at 20 µM; 330,000 compounds, 0.33% hits;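 active means versus positive control, 20 µM dose yields 30% or more activation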;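 further: 100% = tunicamycin at 10 µg/mL and 0% = DMSO only wells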
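Signal: luciferase luminescence; Assay system: CHO-XBP1 luciferase reporter cells; Amount: one thousand reporter cells per well; Dosing: 20 µM single concentration, DMSO 1%; Benchmarks: high control tunicamycin 10 µg/mL final, low control DMSO vehicle only; Schedule: 6 h compound exposure at 37 °C, 5% CO2; Evaluation: percent activation relative to tunicamycin reference.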
tim23-1 inh – tim23-1 yeast growth inhibition | S. cerevisiae tim23-1 growth, BacTiter-Glo luminescence, 24 h | 330,000 compounds, 1.3% hits | inhibition, % at 20 µM | AID 463212;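 active means growth inhibition of the mutant yeast at or above 50%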;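 further: temperature-sensitive mutant grown at 25 °C; plate controls were DMSO-treated mutant yeast for no effect and medium wells lacking yeast for full effect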
CHOP UPR activ – apoptotic UPR (CHOP) activation; AID 449763; 330,000 compounds, 0.34% hits; CHO-CHOP luciferase reporter, luminescence; percent of tunicamycin response over DMSO baseline; activation, % at 10 µM;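 active means at 10 µM dose, activation of 40% or more, normalized to positive control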;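 further: 100% = tunicamycin at 10 µg/mL and 0% = DMSO alone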
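Dosing – one dose, 10 µM in 0.5% DMSO · System – CHO-CHOP cells, stable luciferase reporter of PERK-eIF2a-CHOP signalling · Input – 500 cells/well · Control set – tunicamycin 10 µg/mL final as positive, DMSO-only wells as negative · Timing – 6 h compound treatment, 37 °C · Measure – % activation vs tunicamycin · Technique – luminescence read with Steady-Glo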
tim10-1 conf – tim10-1 yeast growth inhibition, confirmed; shares compounds with tim10-1 inh; S. cerevisiae tim10-1 ts strain growth, BacTiter-Glo, 24 h; inhibition, % at 20 µM; 7,400 compounds, 56% hits; AID 463213;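 active means inhibition of yeast growth at or above a set limit in either of two repeat tests at 20 µM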;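 further: tim10-1 mutant grown at permissive 25 °C to find synthetic lethal compounds; 0% = DMSO yeast wells and 100% = medium wells without yeast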
tim10 confirm – TIM10 yeast growth inhibition, confirmed; shares compounds with TIM10 inh; S. cerevisiae tim10 strain growth, BacTiter-Glo luminescence, 24 h; inhibition, % at 10 µM; 4,600 compounds, 63% hits;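 active means inhibition of yeast growth at or above a set limit in either of two replicates at 10 µM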;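 further: this counterscreen used the strain with wild-type TIM10; 0% = yeast with DMSO and 100% = medium wells lacking yeast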
tim23-1 conf – confirmation of tim23-1 mutant yeast growth inhibitors | shares compounds with tim23-1 inh | S. cerevisiae tim23-1 growth, BacTiter-Glo luminescence, 24 h | inhibition, % at 20 µM | 4,400 compounds, 83% hits;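 active means inhibition above about 39% in either of two replicate wells at 20 µM, limit read from the data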;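 further: temperature-sensitive tim23-1 mutant grown at 25 °C; 0% = DMSO wells with yeast and 100% = medium wells without yeast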
* hit, by the source's call; . = no result shown.

SMILES | TIM10 inh | tim10-1 inh | XBP1 UPR activ | tim23-1 inh | CHOP UPR activ | tim10 confirm | tim23-1 conf | others
COC(=O)C1=C(c2cccc(C#N)c2)C[C@@H]2CC[C@H]1N2C(=O)N1CCCC1 | -1 | 9 | -3 | 12 | -2 | . | .
CN[C@H]1C[C@H]2O[C@@](C)([C@H]1OC)n1c3ccccc3c3c4c(c5c6ccccc6n2c5c31)C(=O)NC4 | 74* | 58* | -11 | 64* | -6 | 67* | 70* | tim10-1 conf=44*
CCN1C(=O)C(=Cc2ccc(C)s2)C(=O)N(CC)C1=S | 19 | 38 | 9 | 47 | 9 | . | .
O=C1NC(=O)N(Cc2ccc(F)cc2)C(=O)/C1=C\C=C\c1ccco1 | 11 | 24 | -1 | 23 | -1 | . | .
CCN(CC)C(=O)c1ccc(NC(=S)NC(=O)CCc2ccccc2)cc1 | 23 | 42* | -5 | 33 | 3 | . | . | tim10-1 conf=21
COc1cccc(-n2c(=S)[nH]c3ccccc3c2=O)c1 | -18 | 12 | 1 | -4 | -2 | . | .
COC(=O)C1=C(c2ccc3ccccc3c2)C[C@@H]2CC[C@H]1N2C(=O)NC(C)C | 9 | -2 | 4 | 13 | 0 | . | .
O=C1NC(=O)N(c2ccccc2)C(=O)/C1=C\c1ccc([N+](=O)[O-])s1 | 85* | 66* | -3 | 68* | 4 | 26 | 76* | tim10-1 conf=76*
CCCC(C)C1(CC)C(=O)NC(=Nc2ccc(OC)cc2)NC1=O (configuration not stated) | 20 | 26 | 1 | 27 | -2 | . | .
N=C(N)c1c(O)n(C2CCCCC2)c(=O)n(C2CCCCC2)c1=O | 15 | 54* | 7 | 66* | 0 | . | 52* | tim10-1 conf=33*
CN(C(=O)Cc1ccc(Cl)c(Cl)c1)C(CN1CCCC1)c1cccc(OCC(=O)O)c1 (configuration not stated) | 5 | 2 | -2 | 7 | 0 | . | .
CCN(CC)C(=O)c1ccc(NC(=O)Nc2ccccc2F)cc1 | 42* | 56* | -10 | 66* | -6 | 40* | 64* | tim10-1 conf=68*
COC(=O)C1=C(c2ccc(F)cc2F)C[C@@H]2CC[C@H]1N2C(=O)N1CCCCC1 | 7 | 2 | -2 | 17 | 3 | . | .
CN1CCC(=O)N(CCN=[N+]=[N-])CC1 | 14 | 9 | -2 | 9 | 1 | . | .
CN(C)C1(c2nnnn2-c2ccc(Cl)cc2)CCCCC1 | 4 | 36 | -2 | 26 | -2 | . | .
CC(C)Oc1cc(-n2c(=S)[nH]c3ccccc3c2=O)c(Cl)cc1Cl | 45* | 45* | 2 | 53* | 1 | 42* | 52* | tim10-1 conf=24
CN1CCC(c2c[nH]c3ccccc23)C1 (configuration not stated) | 6 | 28 | -2 | 16 | -1 | . | .
O=C(c1ccc2c(c1)N(Cc1ccc(F)cc1)CCS2)N1CCC2(CC1)OCCO2 | -3 | 40* | -2 | 32 | 2 | . | . | tim10-1 conf=10
COC(=O)C1=C(c2ccc(F)cc2F)C[C@@H]2CC[C@H]1N2C(=O)N1CCC(O)(c2ccc(Cl)cc2)CC1 | 9 | 9 | -1 | 29 | 0 | . | .
O=C(OCC(=O)c1ccc([N+](=O)[O-])cc1)/C(=C/c1ccc(Cl)cc1)NC(=O)c1ccccc1 | 45* | 35 | -1 | 31 | 2 | 23 | .
COCCCn1c(N)c(C(=O)NCc2ccco2)c2nc3ccccc3nc21 | -4 | 16 | -6 | 8 | 2 | . | .
Cc1nc2ccccc2c(=O)n1/N=C/c1cc(Br)cc(Br)c1O | 73* | 39 | 0 | 83* | 0 | 25 | 89*
O=C(CSC1c2ccccc2-c2ccccc21)N/N=C/c1ccccc1O | 47* | 29 | 1 | 52* | -3 | 58* | 58*
COC(=O)C1=C(c2ccc(F)cc2OCc2ccccc2)C[C@@H]2CC[C@H]1N2C(=O)N1CCC(O)CC1 | 12 | 10 | 0 | 27 | 2 | . | .
COC(=O)C1=C(c2ccc(F)cc2F)C[C@@H]2CC[C@H]1N2C(=O)NCCOc1ccccc1 | -5 | -10 | -1 | 25 | 1 | . | .
SMILES | TIM10 inh | tim10-1 inh | XBP1 UPR activ | tim23-1 inh | CHOP UPR activ | tim10 confirm | tim23-1 conf | others
CCN(CC)c1ccc(N=Cc2c(O)n(-c3ccc(OC)cc3)c(=O)[nH]c2=O)cc1 | 9 | 11 | -3 | -19 | 1 | . | .
COc1cccc(OCc2cc(C(=O)N3C[C@H]4C[C@@H](C3)c3cccc(=O)n3C4)no2)c1 | -7 | 4 | -3 | -2 | 5 | . | .
Cc1ccc(CN2CCSc3ccc(C(=O)N4CCC5(CC4)OCCO5)cc32)cc1 | 5 | 46* | -6 | 43 | 4 | . | . | tim10-1 conf=3
C[C@@H]1CC[C@@]2(NC1)O[C@H]1C[C@H]3[C@@H]4CC=C5C[C@@H](O)CC[C@]5(C)[C@H]4CC[C@]3(C)[C@H]1[C@@H]2C | 49* | 51* | -2 | 54* | 0 | 51* | 68* | tim10-1 conf=27
O=C(CCCOc1ccc(Cl)cc1Cl)N1CCC2(CC1)OCCO2 | 24 | 42* | 1 | 30 | 3 | . | . | tim10-1 conf=33*
CC1CCCC(C)N1/N=C/c1c[nH]c2ccc(Br)cc12 (configuration not stated) | 42* | 34 | -3 | 11 | 9 | -38 | .
c1ccc(-c2[nH]c(-c3ccccc3)[n+](CC3CO3)c2-c2ccccc2)cc1 (configuration not stated) | 48* | 49* | -1 | 55* | 2 | -11 | 50* | tim10-1 conf=34*
COCCNC(=O)N1[C@H]2CC[C@@H]1C(C(=O)OC)=C(c1ccc(OC(F)(F)F)cc1)C2 | 0 | 16 | -3 | 4 | 0 | . | .
CC(C)(C)N(NC(=O)c1ccccc1)C(=O)c1ccccc1 | 40* | -3 | -1 | -10 | 0 | -3 | .
O=[N+]([O-])NC1=NCCN1Cc1ccc(Cl)nc1 | 2 | 6 | -7 | 0 | -4 | . | .
CN(C)C1(c2nnnn2CCOC(=O)Nc2ccc(Cl)cc2)CCCCC1 | 29 | 41* | 3 | 45 | 0 | . | . | tim10-1 conf=37*
COc1ccc(OC)c(N2C(=O)NC(=O)/C(=C\c3ccc([N+](=O)[O-])s3)C2=O)c1 | 84* | 69* | -3 | 52* | 2 | 40* | 72* | tim10-1 conf=73*
Cc1ccc(-c2nn(Cc3ccccc3)cc2C=O)cc1C | 52* | 31 | 0 | 53* | 5 | 55* | 58*
C/C(=N\NC(=O)c1ccncc1)c1c(O)[nH]c(=O)[nH]c1=O | 16 | 8 | 0 | 9 | 0 | . | .

Screening results as filed in PubChem BioAssay.
